Measurements from ChEMBL document CHEMBL1275408, “A chemical genomic screen in Saccharomyces cerevisiae reveals a role for diphthamidation of translation elongation factor 2 in inhibition of protein synthesis by sordarin” (2008).
Active and inactive are the calls of the source. No cut-off for these calls is given here.

What was measured:
Saccharomyces cerevisiae [1] = test: Antifungal activity against Saccharomyces cerevisiae BY4741 harboring RAD28 YDR030C mutant gene by spectrophotometry; format: functional
How it was run: (§1)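 Haploid MATa BY4741 KanMX4 deletion strains pinned from frozen stocks into YPD + G418 (150 mg/liter), grown 3 days at 28°C to confluence, then pin-replicated into SC liquid with no drug or sordarin derivative GM193663 (2 ng/ml sensitivity; 62.5 ng/ml resistance). 28°C, OD595 read every 24 h for 5 days; growth scored relative to wild type on same plate and to untreated mutant.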

Saccharomyces cerevisiae [2] = test: Antifungal activity against Saccharomyces cerevisiae BY4741 harboring FYV1 YDR024W mutant gene by spectrophotometry; format: functional
How it was run: (§2)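 Screen of BY4741 KanMX4 deletion strains pre-grown 3 days at 28°C in YPD with G418 (150 mg/liter), then pinned into liquid SC containing GM193663. The sensitivity screen used 2 ng/ml; the resistance screen used 62.5 ng/ml, with validation at 62.5, 125 and 500 ng/ml. OD595 was read every 24 h over 5 days at 28°C. Growth was scored relative to wild type and to drug-free controls. Retests were at least in duplicate.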

Saccharomyces cerevisiae [3] = test: Antifungal activity against Saccharomyces cerevisiae BY4741 harboring deletion mutation in dph2 gene at 300 to 500 ng/ml after 24 hrs by liquid growth assay; format: functional
Saccharomyces cerevisiae [4] = test: Antifungal activity against Saccharomyces cerevisiae BY4741 harboring ARN1 YHL040C mutant gene by spectrophotometry; format: functional; how it was run: as §2
Saccharomyces cerevisiae [5] = test: Antifungal activity against Saccharomyces cerevisiae BY4741 harboring YBL100C mutation assessed as reduction in fungal growth at 2 ng/ml by spectrophotometry; format: functional, organism-based
How it was run: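 Deletion strains (BY4741 background) pre-grown 3 days at 28°C in YPD + G418 (150 mg/liter), then pin-replicated into SC liquid containing 2 ng/ml GM193663 or no drug. 28°C, OD595 every 24 h over 5 days; growth scored against wild type on same plate and against drug-free mutant control; hits retested at least in duplicate at 2 ng/ml.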

Saccharomyces cerevisiae [6] = test: Antifungal activity against Saccharomyces cerevisiae BY4741 harboring MIP6 YHR015W mutant gene by spectrophotometry; format: functional; how it was run: as §2
Saccharomyces cerevisiae [7] = test: Antifungal activity against Saccharomyces cerevisiae BY4741 harboring YDR042C mutation in unknown gene by spectrophotometry; format: functional
How it was run: (§3)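 Deletion strains from the nonessential haploid MATa BY4741 collection (KanMX4 replacement) were grown in YPD with G418 at 28°C for 3 days, then pinned into liquid SC with or without sordarin derivative GM193663 (2 ng/ml for sensitivity, 62.5 ng/ml for resistance). Cultures were kept at 28°C and read at OD595 every 24 h for 5 days. Growth was scored against wild type on the same plate and against the drug-free control. Hits were retested at least in duplicate.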

Saccharomyces cerevisiae [8] = test: Antifungal activity against Saccharomyces cerevisiae BY4741 harboring CPR6 YLR216C mutant gene by spectrophotometry; format: functional; how it was run: as §2
Saccharomyces cerevisiae [9] = test: Antifungal activity against Saccharomyces cerevisiae BY4741 harboring MRPL37 YBR268W mutant gene by spectrophotometry; format: functional; how it was run: as §1
Saccharomyces cerevisiae [10] = test: Antifungal activity against Saccharomyces cerevisiae BY4741 harboring YBR099C mutation by spectrophotometry; format: functional; how it was run: as §1
Saccharomyces cerevisiae [11] = test: Antifungal activity against Saccharomyces cerevisiae BY4741 harboring MRH1 YDR033W mutant gene by spectrophotometry; format: functional; how it was run: as §2
Saccharomyces cerevisiae [12] = test: Antifungal activity against Saccharomyces cerevisiae BY4741 harboring deletion mutation in dph3 gene at 100 ng/ml by plate assay; format: functional, organism-based
How it was run: (§4)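 Spot test on solid SC glucose plates with or without 100 ng/ml sordarin. Drops of 10^5 cells plus 10-fold serial dilutions of each dph deletion strain were spotted alongside the parental strain. Plates were incubated at 28°C for 6 days and imaged every 24 h.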

Saccharomyces cerevisiae [13] = test: Antifungal activity against Saccharomyces cerevisiae BY4741 harboring YER184C mutation in unknown gene by spectrophotometry; format: functional; how it was run: as §3
Saccharomyces cerevisiae [14] = test: Antifungal activity against Saccharomyces cerevisiae BY4741 harboring GGC1 YDL198C mutant gene by spectrophotometry; format: functional; how it was run: as §2
Saccharomyces cerevisiae [15] = test: Antifungal activity against Saccharomyces cerevisiae BY4741 harboring RPL16B YNL069C mutant gene by spectrophotometry; format: functional; how it was run: as §1
Saccharomyces cerevisiae [16] = test: Antifungal activity against Saccharomyces cerevisiae BY4741 harboring MRPL11 YDL202W mutant gene by spectrophotometry; format: functional; how it was run: as §1
Saccharomyces cerevisiae [17] = test: Antifungal activity against Saccharomyces cerevisiae BY4741 harboring deletion mutation in dph1 gene at 300 to 500 ng/ml after 24 hrs by liquid growth assay; format: functional
Saccharomyces cerevisiae [18] = test: Antifungal activity against Saccharomyces cerevisiae BY4741 harboring PTP3 YER075C mutant gene by spectrophotometry; format: functional; how it was run: as §1
Saccharomyces cerevisiae [19] = test: Antifungal activity against Saccharomyces cerevisiae BY4741 harboring SHE2 YKL130C mutant gene by spectrophotometry; format: functional; how it was run: as §1
Saccharomyces cerevisiae [20] = test: Antifungal activity against Saccharomyces cerevisiae BY4741 harboring BAP2 YBR068C mutant gene by spectrophotometry; format: functional; how it was run: as §2
Saccharomyces cerevisiae [21] = test: Antifungal activity against Saccharomyces cerevisiae BY4741 harboring MRPL36 YBR122C mutant gene by spectrophotometry; format: functional; how it was run: as §1
Saccharomyces cerevisiae [22] = test: Antifungal activity against Saccharomyces cerevisiae BY4741 harboring DLT1 YMR126C mutant gene by spectrophotometry; format: functional; how it was run: as §2
Saccharomyces cerevisiae [23] = test: Antifungal activity against Saccharomyces cerevisiae BY4741 harboring deletion mutation in dph4 gene at 100 ng/ml by plate assay; format: functional, organism-based; how it was run: as §4
Saccharomyces cerevisiae [24] = test: Antifungal activity against Saccharomyces cerevisiae BY4741 harboring SER1 YOR184W mutant gene by spectrophotometry; format: functional; how it was run: as §1
Saccharomyces cerevisiae [25] = test: Antifungal activity against Saccharomyces cerevisiae BY4741 harboring YDL063C mutation in unknown gene by spectrophotometry; format: functional; how it was run: as §1
Saccharomyces cerevisiae [26] = test: Antifungal activity against Saccharomyces cerevisiae BY4741 harboring YCL042W mutation by spectrophotometry; format: functional; how it was run: as §1
Saccharomyces cerevisiae [27] = test: Antifungal activity against Saccharomyces cerevisiae BY4741 harboring deletion mutation in dph3 gene at 300 to 500 ng/ml after 24 hrs by liquid growth assay; format: functional
Saccharomyces cerevisiae [28] = test: Antifungal activity against Saccharomyces cerevisiae BY4741 harboring MRPL3 YMR024W mutant gene by spectrophotometry; format: functional; how it was run: as §1
Saccharomyces cerevisiae [29] = test: Antifungal activity against Saccharomyces cerevisiae BY4741 harboring PRR2 YDL214C mutant gene by spectrophotometry; format: functional; how it was run: as §1
Saccharomyces cerevisiae [30] = test: Antifungal activity against Saccharomyces cerevisiae BY4741 harboring PUF3 YLL013C mutant gene by spectrophotometry; format: functional; how it was run: as §1
Saccharomyces cerevisiae [31] = test: Antifungal activity against Saccharomyces cerevisiae BY4741 harboring FMP35 YIL157C mutant gene by spectrophotometry; format: functional; how it was run: as §2
Saccharomyces cerevisiae [32] = test: Antifungal activity against Saccharomyces cerevisiae BY4741 harboring KTR7 YIL085C mutant gene by spectrophotometry; format: functional; how it was run: as §2
Saccharomyces cerevisiae [33] = test: Antifungal activity against Saccharomyces cerevisiae BY4741 harboring YDR008C mutation by spectrophotometry; format: functional; how it was run: as §1
Saccharomyces cerevisiae [34] = test: Antifungal activity against Saccharomyces cerevisiae BY4741 harboring CNM67 YNL225C mutant gene assessed as reduction in fungal growth at 2 ng/ml by spectrophotometry; format: functional, organism-based
How it was run: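 Haploid BY4741 KanMX4 deletion strains pre-grown in YPD with G418 (150 mg/liter) for 3 days at 28°C. They were then pin-replicated into liquid SC with sordarin derivative GM193663 at 2 ng/ml, or without drug. Plates were incubated at 28°C and OD595 read every 24 h for 5 days. Growth was scored against wild type on the same plate and against the drug-free mutant. Hits were retested at least in duplicate.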

`CO[C@H]1[C@@H](O)[C@H](O)[C@H](OC[C@@]23C[C@@H]4[C@H](C)CC[C@H]4[C@@]4(C=O)CC2C=C(C(C)C)[C@@]34C(=O)O)O[C@@H]1C` [SORDARIN] was tested, and the MIC (Saccharomyces cerevisiae [1]) was > 0.5 µg/mL, the MIC (Saccharomyces cerevisiae [2]) was > 0.5 µg/mL and the Activity (Saccharomyces cerevisiae [3]) was 50%. The MIC (Saccharomyces cerevisiae [4]) was > 0.5 µg/mL, the Activity (Saccharomyces cerevisiae [5]) was “Active” and the MIC (Saccharomyces cerevisiae [6]) was > 0.5 µg/mL. The MIC (Saccharomyces cerevisiae [7]) was > 0.125 µg/mL, the MIC (Saccharomyces cerevisiae [8]) was > 0.125 µg/mL and the MIC (Saccharomyces cerevisiae [9]) was > 0.5 µg/mL. For the same molecule, the MIC (Saccharomyces cerevisiae [10]) was > 0.5 µg/mL, the MIC (Saccharomyces cerevisiae [11]) was > 0.125 µg/mL and the MIC (Saccharomyces cerevisiae [12]) was “inactive”. For the same molecule, the MIC (Saccharomyces cerevisiae [13]) was > 0.125 µg/mL, the MIC (Saccharomyces cerevisiae [14]) was > 0.5 µg/mL and the MIC (Saccharomyces cerevisiae [15]) was > 0.125 µg/mL. For the same molecule, the MIC (Saccharomyces cerevisiae [16]) was > 0.0625 µg/mL, the Activity (Saccharomyces cerevisiae [17]) was 50% and the MIC (Saccharomyces cerevisiae [18]) was > 0.125 µg/mL. For the same molecule, the MIC (Saccharomyces cerevisiae [19]) was > 0.125 µg/mL, the MIC (Saccharomyces cerevisiae [20]) was > 0.125 µg/mL and the MIC (Saccharomyces cerevisiae [21]) was > 0.5 µg/mL. The MIC (Saccharomyces cerevisiae [22]) was > 0.125 µg/mL, the MIC (Saccharomyces cerevisiae [23]) was “inactive” and the MIC (Saccharomyces cerevisiae [24]) was > 0.5 µg/mL. For the same molecule, the MIC (Saccharomyces cerevisiae [25]) was > 0.125 µg/mL, the MIC (Saccharomyces cerevisiae [26]) was > 0.125 µg/mL and the Activity (Saccharomyces cerevisiae [27]) was 50%. The MIC (Saccharomyces cerevisiae [28]) was > 0.125 µg/mL, the MIC (Saccharomyces cerevisiae [29]) was > 0.5 µg/mL and the MIC (Saccharomyces cerevisiae [30]) was > 0.5 µg/mL. For the same molecule, the MIC (Saccharomyces cerevisiae [31]) was > 0.5 µg/mL, the MIC (Saccharomyces cerevisiae [32]) was > 0.5 µg/mL and the MIC (Saccharomyces cerevisiae [33]) was > 0.5 µg/mL. The Activity (Saccharomyces cerevisiae [34]) was “Active”.
